Activity calls are given as the source filed them. The rule behind the calls is not given here.
Legend:
[1] = Cell cycle arrest in human MCF7/ADR cells assessed as accumulation at G1 phase at 0.25 uM after 48 hrs by propidium iodide staining based flow cytometry (reference value: 56.9 %); format: functional; conditions: NCI/ADR-RES
In short: (§1)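 Cells treated for 24 h or 48 h, then trypsinized, fixed in ice-cold 70% ethanol and stained with propidium iodide for flow cytometry. Percentages of cells in G1 and sub-G1 are compared with untreated cells.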

[2] = tested on: NCI/ADR-RES; assay: Effect on cleaved PARP level in human MCF7/ADR cells at 0.1 uM after 24 and 48 hrs by western blot analysis; format: functional, cell-based
In short: (§2)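 Lysates from treated cells were immunoblotted. Membranes were blocked in 5% nonfat milk, incubated overnight at 4 C with antibodies to PARP, p27, cyclin D1 or cyclin B1, and detected by enhanced chemiluminescence.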

[3] = tested on: MCF7; assay: Upregulation of p27 expression in human MCF7 Cells at 0.5 uM after 24 and 48 hrs by western blot analysis; format: functional, cell-based; in short: as §2
[4] = biological target: T1, MDR1 (ABCB1) (Homo sapiens, UniProt P08183); assay: Activity at MDR1 (unknown origin) expressed in MDCK cells assessed as permeability across basolateral to apical after 90 mins by LC-MS/MS analysis; format: ADME, cell-based
[5] = tested on: MCF7; assay: Downregulation of cyclin D1 expression in human MCF7 cells at 0.5 uM after 24 and 48 hrs by western blot analysis; format: functional, cell-based; in short: as §2
[6] = Downregulation of cyclin B1 expression in human MCF7/ADR cells at 0.1 uM after 48 hrs by western blot analysis; format: functional, cell-based; conditions: NCI/ADR-RES; in short: as §2
[7] = tested on: MCF7; assay: Cell cycle arrest in human MCF7 cells assessed as accumulation at G1 phase after 24 and 48 hrs by propidium iodide staining based flow cytometry; format: functional; in short: as §1
[8] = Cell cycle arrest in human MCF7/ADR cells assessed as accumulation at sub-G1 phase at 0.25 uM after 48 hrs by propidium iodide staining based flow cytometry (reference value: […]); format: functional; conditions: NCI/ADR-RES
[9] = tested on: MCF7; assay: Cell cycle arrest in human MCF7 cells assessed as accumulation at G1 phase at 0.5 uM after 24 hrs by propidium iodide staining based flow cytometry (reference value: 62.5 %); format: functional; in short: as §1
[10] = Permeability across basolateral to apical side in MDCK cells after 90 mins by LC-MS/MS analysis; format: ADME, cell-based, Canis lupus familiaris; conditions: dog
In short: (§3)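 Wild-type MDCK cells on Transwell filters. Transport was run in HBSS pH 7.4 at 37 °C in A-B and B-A directions, and plates were separated after 90 min incubation. Efflux ratio is Papp(B-A)/Papp(A-B). Papp is reported as "<" when receiver concentrations were below the quantitation limit.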

[11] = Antiproliferative activity against human MCF7/ADR cells after 96 hrs by MTT assay; format: functional; conditions: NCI/ADR-RES
In short: (§4)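 MTT: cells seeded at 1.5-4.0 × 10^4 cells/mL and incubated overnight at 37 C, then exposed to 5-9 concentrations (DMSO stocks diluted in growth medium; final DMSO ≤0.5%) for 96 h. MTT added at 0.5 mg/mL for a further 4 h at 37 C and the formazan dissolved. Inhibition calculated relative to control; GI50 estimated by curve fitting; 3-5 repeats, mean ± SD.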

[12] = tested on: NCI/ADR-RES; assay: Selectivity index, ratio of GI50 for human MCF7 cells to GI50 for human MCF7/ADR cells; format: functional
[13] = biological target: T1, MDR1 (ABCB1); assay: Activity at MDR1 (unknown origin) expressed in MDCK cells assessed as permeability across apical to basolateral after 90 mins by LC-MS/MS analysis; format: ADME, cell-based
[14] = tested on: MCF7; assay: Cell cycle arrest in human MCF7 cells assessed as accumulation at G1 phase at 0.25 uM after 48 hrs by propidium iodide staining based flow cytometry (reference value: 62.8%); format: functional; in short: as §1
[15] = tested on: NCI/ADR-RES; assay: Effect on p27 expression in human MCF7/ADR cells at 0.1 uM after 48 hrs by western blot analysis; format: functional, cell-based; in short: as §2
[16] = Cell cycle arrest in human MCF7/ADR cells assessed as accumulation at G1 phase at 0.05 uM after 48 hrs by propidium iodide staining based flow cytometry (reference value: 56.9 %); format: functional; conditions: NCI/ADR-RES; in short: as §1
[17] = Cell cycle arrest in human MCF7/ADR cells assessed as accumulation at G1 phase at 0.25 uM after 24 hrs by propidium iodide staining based flow cytometry (reference value: 54.6 %); format: functional; conditions: NCI/ADR-RES; in short: as §1
[18] = tested on: MCF7; assay: Downregulation of cyclin B1 expression in human MCF7 cells at 0.5 uM after 24 and 48 hrs by western blot analysis; format: functional, cell-based; in short: as §2
[19] = tested on: MCF7; assay: Cell cycle arrest in human MCF7 cells assessed as accumulation at G1 phase at 0.25 uM after 24 hrs by propidium iodide staining based flow cytometry (reference value: 62.5 %); format: functional; in short: as §1
[20] = Downregulation of cyclin D1 expression in human MCF7/ADR cells at 0.1 uM after 48 hrs by western blot analysis; format: functional, cell-based; conditions: NCI/ADR-RES; in short: as §2
[21] = tested on: MCF7; assay: Antiproliferative activity against human MCF7 cells after 96 hrs by MTT assay; format: functional; conditions: MCF7, 96 h; in short: as §4
[22] = tested on: MCF7; assay: Cell cycle arrest in human MCF7 cells assessed as accumulation at G1 phase at 0.5 uM after 48 hrs by propidium iodide staining based flow cytometry (reference value: 62.8 %); format: functional; in short: as §1
[23] = Cell cycle arrest in human MCF7/ADR cells assessed as accumulation at sub-G1 phase at 0.05 uM after 48 hrs by propidium iodide staining based flow cytometry (reference value: […]); format: functional; conditions: NCI/ADR-RES
[24] = tested on: MCF7; assay: Effect on cleaved PARP level in human MCF7 cells at 0.5 uM after 24 and 48 hrs by western blot analysis; format: functional, cell-based; in short: as §2
[25] = Permeability across apical to basolateral side in MDCK cells after 90 mins by LC-MS/MS analysis; format: ADME, cell-based, Canis lupus familiaris; conditions: dog; in short: as §3
[26] = Cell cycle arrest in human MCF7/ADR cells assessed as accumulation at G1 phase at 0.05 uM after 24 hrs by propidium iodide staining based flow cytometry (reference value: 54.6 %); format: functional; conditions: NCI/ADR-RES; in short: as §1

T1 sequence (P08183 whole entry): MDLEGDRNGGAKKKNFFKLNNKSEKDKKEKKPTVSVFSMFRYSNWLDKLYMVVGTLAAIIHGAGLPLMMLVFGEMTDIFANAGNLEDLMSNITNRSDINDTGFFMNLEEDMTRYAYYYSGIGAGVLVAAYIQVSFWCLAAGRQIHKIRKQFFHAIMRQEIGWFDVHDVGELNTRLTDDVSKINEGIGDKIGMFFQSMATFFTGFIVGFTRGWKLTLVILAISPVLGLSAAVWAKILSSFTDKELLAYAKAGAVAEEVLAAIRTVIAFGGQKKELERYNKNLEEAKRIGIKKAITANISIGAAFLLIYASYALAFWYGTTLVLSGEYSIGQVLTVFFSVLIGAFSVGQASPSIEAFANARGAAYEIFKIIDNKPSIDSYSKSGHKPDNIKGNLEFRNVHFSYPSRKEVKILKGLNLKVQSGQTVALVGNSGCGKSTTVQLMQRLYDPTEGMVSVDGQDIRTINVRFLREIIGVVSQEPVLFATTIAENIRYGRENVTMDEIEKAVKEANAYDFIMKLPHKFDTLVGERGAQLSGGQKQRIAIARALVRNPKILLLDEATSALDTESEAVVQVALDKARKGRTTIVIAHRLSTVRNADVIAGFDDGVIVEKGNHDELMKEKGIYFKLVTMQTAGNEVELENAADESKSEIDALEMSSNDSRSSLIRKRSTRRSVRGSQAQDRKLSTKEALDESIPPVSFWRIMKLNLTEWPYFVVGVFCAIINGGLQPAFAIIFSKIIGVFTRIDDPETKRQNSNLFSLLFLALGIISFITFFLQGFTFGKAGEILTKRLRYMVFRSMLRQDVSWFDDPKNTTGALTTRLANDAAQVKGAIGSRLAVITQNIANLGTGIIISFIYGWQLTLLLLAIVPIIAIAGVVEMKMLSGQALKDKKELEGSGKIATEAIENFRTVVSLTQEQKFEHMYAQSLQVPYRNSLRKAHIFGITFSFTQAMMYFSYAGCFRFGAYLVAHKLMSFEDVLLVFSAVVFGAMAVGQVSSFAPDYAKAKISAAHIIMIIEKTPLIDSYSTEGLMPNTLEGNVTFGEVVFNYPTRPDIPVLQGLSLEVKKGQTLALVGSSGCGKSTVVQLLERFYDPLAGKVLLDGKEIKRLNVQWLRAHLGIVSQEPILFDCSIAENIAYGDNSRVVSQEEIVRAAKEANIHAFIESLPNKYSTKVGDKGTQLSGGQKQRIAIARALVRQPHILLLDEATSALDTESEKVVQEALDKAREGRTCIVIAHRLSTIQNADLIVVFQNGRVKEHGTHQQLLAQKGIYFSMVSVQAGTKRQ

Q: With C[C@H]1[C@@H](Oc2ccc(/C=C/C(=O)N3CCN(c4cccc(C(F)(F)F)c4)CC3)cc2)O[C@@H]2O[C@@]3(C)CC[C@H]4[C@H](C)CC[C@@H]1[C@@]24OO3 as the compound, how does the Activity [1] read?
A: Its Activity is 62.6%.

Q: And the Activity [2]?
A: The Activity was “inactive”.

Q: And the Activity [3]?
A: Its Activity is “Active”.

Q: What about the Papp B→A at 1.5 h [4] of the same compound?
A: The Papp B→A at 1.5 h was under 1 ×10⁻⁶ cm/s.

Q: What about the inhibition [5] of the same compound?
A: Its inhibition is “Active”.

Q: What about the inhibition [6] of the same compound?
A: Its inhibition is “Active”.

Q: What about the Activity [7] of the same compound?
A: Its Activity is “Dose-dependent effect”.

Q: What about the Activity [8] of the same compound?
A: The Activity was 8.7%.

Q: What about the Activity [9] of the same compound?
A: The Activity was 73.8%.

Q: What about the Papp B→A at 1.5 h [10] of the same compound?
A: Its Papp B→A at 1.5 h is under 0.93 ×10⁻⁶ cm/s.

Q: What about the GI50 [11] of the same compound?
A: The GI50 was 21 nM.

Q: And the RatioGI50 [12]?
A: Its RatioGI50 is 15.24.

Q: And the Papp A→B at 1.5 h [13]?
A: The Papp A→B at 1.5 h was under 1.83 ×10⁻⁶ cm/s.

Q: And the Activity [14]?
A: The Activity was 82.3%.

Q: What about the Activity [15] of the same compound?
A: Its Activity is “inactive”.

Q: And the Activity [16]?
A: Its Activity is 65.2%.

Q: And the Activity [17]?
A: The Activity was 70.2%.

Q: What about the inhibition [18] of the same compound?
A: Its inhibition is “Active”.

Q: And the Activity [19]?
A: The Activity was 70%.

Q: And the inhibition [20]?
A: The inhibition was “Active”.

Q: And the GI50 [21]?
A: The GI50 was 320 nM.

Q: And the Activity [22]?
A: The Activity was 83.4%.

Q: And the Activity [23]?
A: Its Activity is 2.4%.

Q: And the Activity [24]?
A: The Activity was “inactive”.

Q: What about the Papp A→B at 1.5 h [25] of the same compound?
A: The Papp A→B at 1.5 h was under 1.82 ×10⁻⁶ cm/s.

Q: What about the Activity [26] of the same compound?
A: The Activity was 71.5%.

— ChEMBL document CHEMBL3751676, “Combating P-glycoprotein-mediated multidrug resistance with 10-O-phenyl dihydroartemisinin ethers in MCF-7 cells” (Eur J Med Chem, 2016)
